Results as given in ChEMBL document CHEMBL1158484 (J Med Chem, 2009).
Active and inactive are the calls of the source. The rule behind the calls is not given here.

Experiments:
[1] = Selectivity index, ratio of IC50 for rat L6 cells to IC50 for bloodstream Trypanosoma brucei rhodesiense STIB900; format: toxicity, cell-based; conditions: read-out: Ratio IC50
L6 = assay: Cytotoxicity against rat L6 cells after 70 hrs by alamar blue assay; format: cell-based; conditions: L6, 70 h
Plasmodium falciparum = assay: Antiplasmodial activity after 48 hrs against chloroquine-resistant Plasmodium falciparum K1 infected human erythrocytes by [3H]hypoxanthine uptake; format: functional, organism-based
[2] = test system: Trypanosoma brucei rhodesiense; assay: Antitrypanosomal activity against bloodstream Trypanosoma brucei rhodesiense STIB900 after 70 hrs by alamar blue assay; format: functional, organism-based; conditions: STIB900, 70 h
Method in brief: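 Bloodstream forms, 2000 per well, in supplemented MEM with Earle's salts (0.2 mM 2-mercaptoethanol, 1 mM pyruvate, 0.5 mM hypoxanthine, 15% heat-inactivated horse serum). Serial dilutions, 70 h at 37 °C, 5% CO2. IC50 from sigmoidal curves; two independent runs in duplicate. DMSO ≤1%.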

[3] = Selectivity index, ratio of IC50 for rat L6 cells to IC50 for chloroquine-resistant Plasmodium falciparum K1; format: toxicity, cell-based; conditions: read-out: Ratio IC50
Method in brief: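 Ratio of L6 IC50 to P. falciparum K1 IC50. L6: 4000 cells, 70 h at 37 °C, Alamar blue fluorescence. Parasites: infected human erythrocytes (1.25% hematocrit, 0.3% parasitemia) in low-O2 gas for 48 h, then [3H]-hypoxanthine for 24 h, uptake counted. Sigmoidal IC50s, two independent runs in duplicate.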

Leishmania donovani [4] = assay: Antileishmanial activity against axenic amastigotes of Leishmania donovani MHOM/SD/62/1S-CL2D after 72 hrs; format: functional, organism-based
Method in brief: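 Axenic amastigotes (adapted from promastigotes), 6×10^4 per well, amastigote medium, 37 °C. 2-fold compound dilutions; 72 h at 37 °C, humidified 5% CO2. Growth read by tetrazolium CellTiter absorbance at 490 nm several hours after reagent addition. IC50 from four-parameter dose–response fit. DMSO ≤1%.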

[5] = Selectivity index, ratio of IC50 for rat L6 cells to IC50 for axenic amastigotes of Leishmania donovani MHOM/SD/62/1S-CL2D; format: toxicity, cell-based; conditions: read-out: Ratio IC50
Method in brief: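 Ratio of L6 IC50 to L. donovani IC50. L6: 4000 cells in RPMI 1640 with 10% FBS, 70 h at 37 °C, then Alamar blue 2–3 h, fluorescence 536/588 nm. Leishmania: 6×10^4 axenic amastigotes per well, 2-fold dilutions, 72 h at 37 °C in 5% CO2, tetrazolium CellTiter read at 490 nm. IC50 from a four-parameter dose–response fit.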

[6] = test system: Trypanosoma brucei rhodesiense; assay: Antitrypanosomal activity against bloodstream Trypanosoma brucei rhodesiense STIB900 infected in NMRI mouse assessed as parasite free mouse survival at 100 mg/kg, po administered for 4 consecutive days from day 3 to 6 postinfection measured up to 60 days; format: functional, organism-based; design: dose 100 mg/kg
[7] = test system: Trypanosoma brucei rhodesiense; assay: Antitrypanosomal activity against bloodstream Trypanosoma brucei rhodesiense STIB900 infected in NMRI mouse assessed as survival rate at 100 mg/kg, po administered 4 consecutive days from day 3 to 6 postinfection; format: functional
Method in brief: (§1)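 Female NMRI mice infected ip with 2×10^4 STIB900 bloodstream forms. Groups of four treated on days 3–6 postinfection. Compounds in DMSO diluted with water to a final 10% DMSO. Untreated infected controls. Tail blood checked for parasitemia to day 60. Surviving aparasitemic mice at day 60 scored cured; mean survival time in days from recorded deaths.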

Leishmania donovani [8] = assay: Ratio of compound IC50 to pentamidine IC50 for Leishmania donovani MHOM/SD/62/1S-CL2D; format: functional
[9] = test system: Trypanosoma brucei rhodesiense; assay: Antitrypanosomal activity against bloodstream Trypanosoma brucei rhodesiense STIB900 infected in NMRI mouse assessed as survival rate at 5 mg/kg, ip administered 4 consecutive days from day 3 to 6 postinfection; format: functional; conditions: route intraperitoneal; method in brief: as §1
[10] = test system: Trypanosoma brucei rhodesiense; assay: Ratio compound IC50 to pentamidine IC50 for Trypanosoma brucei rhodesiense STIB900; format: functional
[11] = test system: Trypanosoma brucei rhodesiense; assay: Antitrypanosomal activity against bloodstream Trypanosoma brucei rhodesiense STIB900 infected in NMRI mouse assessed as parasite free mouse survival at 5 mg/kg, ip administered for 4 consecutive days from day 3 to 6 postinfection measured up to 60 days; format: functional, organism-based; design: dose 5 mg/kg
Method in brief: (§2)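 Female NMRI mice infected ip with 2×10^4 STIB900 bloodstream forms; groups of four dosed on 4 consecutive days, days 3-6 postinfection. Compounds in DMSO diluted with water to 10% DMSO. Untreated infected controls. Tail-blood parasitemia followed to day 60; surviving aparasitemic mice at day 60 scored cured; mean survival time recorded.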

[12] = test system: Trypanosoma brucei rhodesiense; assay: Antitrypanosomal activity against bloodstream Trypanosoma brucei rhodesiense STIB900 infected in NMRI mouse assessed as survival rate at 25 mg/kg, po administered 4 consecutive days from day 3 to 6 postinfection; format: functional; method in brief: as §1
[13] = test system: Trypanosoma brucei brucei; assay: Antitrypanosomal activity against second-stage Trypanosoma brucei brucei GVR35 infected in african sleeping sickness CNS mouse model; format: functional, organism-based
[14] = test system: Trypanosoma brucei rhodesiense; assay: Antitrypanosomal activity against bloodstream Trypanosoma brucei rhodesiense STIB900 infected in NMRI mouse assessed as parasite free mouse survival at 25 mg/kg, po administered for 4 consecutive days from day 3 to 6 postinfection measured up to 60 days; format: functional, organism-based; design: dose 25 mg/kg; method in brief: as §2
[15] = test system: Trypanosoma brucei rhodesiense; assay: Antitrypanosomal activity against bloodstream Trypanosoma brucei rhodesiense STIB900 infected in NMRI mouse assessed as parasite free mouse survival at 2 mg/kg, ip administered for 4 consecutive days from day 3 to 6 postinfection measured up to 60 days; format: functional, organism-based; design: dose 2 mg/kg; method in brief: as §1
[16] = test system: Trypanosoma brucei rhodesiense; assay: Antitrypanosomal activity against bloodstream Trypanosoma brucei rhodesiense STIB900 infected in NMRI mouse assessed as survival rate at 2 mg/kg, ip administered 4 consecutive days from day 3 to 6 postinfection; format: functional; conditions: route intraperitoneal; method in brief: as §1
[17] = test system: Trypanosoma brucei rhodesiense; assay: Antitrypanosomal activity against bloodstream Trypanosoma brucei rhodesiense STIB900 infected in NMRI mouse assessed as survival rate at 1 mg/kg, ip administered 4 consecutive days from day 3 to 6 postinfection; format: functional; conditions: route intraperitoneal; method in brief: as §1

CO/N=C(\N)c1ccc(OCCCCCOc2ccc(/C(N)=N\OC)cn2)nc1
selectivity ratio [1]: > 7
IC50 (L6): > 185 µM
IC50 (Plasmodium falciparum): 2.24 µM
IC50 [2]: 25.9 µM
selectivity ratio [3]: > 83
IC50 (Leishmania donovani [4]): > 100 µM
selectivity ratio [5]: 2

CO/N=C(\N)c1cc(OCCCCCOc2ccnc(/C(N)=N/OC)c2)ccn1
Activity [6]: inactive
Survival [7]: 11.75 days
selectivity ratio [1]: 8
IC50 (L6): 138 µM
IC50 (Plasmodium falciparum): > 2 µM
IC50 [2]: 18.2 µM
selectivity ratio [3]: < 69
IC50 (Leishmania donovani [4]): > 100 µM
selectivity ratio [5]: 1

N=C(N)c1ccc(OCCCCCOc2ccc(C(=N)N)nc2)cn1
Ratio IC50 (Leishmania donovani [8]): 4
Survival [9]: >36 days
selectivity ratio [1]: 4900
IC50 (L6): 4.9 µM
IC50 (Plasmodium falciparum): 0.009 µM
IC50 [2]: 0.001 µM
Ratio IC50 [10]: 3
selectivity ratio [3]: 544
IC50 (Leishmania donovani [4]): 0.47 µM
selectivity ratio [5]: 11

c1cc(OCCCCCOc2ccnc(C3=NCCN3)c2)cc(C2=NCCN2)n1
selectivity ratio [1]: 6
IC50 (L6): 80.8 µM
IC50 (Plasmodium falciparum): 4.26 µM
IC50 [2]: 12.5 µM
selectivity ratio [3]: 19
IC50 (Leishmania donovani [4]): > 100 µM
selectivity ratio [5]: < 1

c1cc(OCCCCCOc2cccc(C3=NCCN3)n2)nc(C2=NCCN2)c1
selectivity ratio [1]: 5
IC50 (L6): 14.6 µM
IC50 (Plasmodium falciparum): 0.568 µM
IC50 [2]: 3.07 µM
selectivity ratio [3]: 26
IC50 (Leishmania donovani [4]): 24 µM
selectivity ratio [5]: < 1

CC(C)NC(=N)c1ccc(OCCCCCOc2ccc(C(=N)NC(C)C)cn2)nc1
selectivity ratio [1]: > 562
IC50 (L6): > 155 µM
IC50 (Plasmodium falciparum): 0.256 µM
IC50 [2]: 0.276 µM
selectivity ratio [3]: > 605
IC50 (Leishmania donovani [4]): > 100 µM
selectivity ratio [5]: 2

c1cc(OCCCCCOc2ccc(C3=NCCN3)cn2)ncc1C1=NCCN1
selectivity ratio [1]: 78
IC50 (L6): 111 µM
IC50 (Plasmodium falciparum): 1.86 µM
IC50 [2]: 1.42 µM
selectivity ratio [3]: 60
IC50 (Leishmania donovani [4]): > 100 µM
selectivity ratio [5]: 1

N/C(=N\O)c1cc(OCCCCCOc2ccnc(/C(N)=N/O)c2)ccn1
Activity [6]: inactive
Survival [7]: 14.25 days
selectivity ratio [1]: 13
IC50 (L6): 159 µM
IC50 (Plasmodium falciparum): > 2.1 µM
IC50 [2]: 12 µM
selectivity ratio [3]: < 76
IC50 (Leishmania donovani [4]): 45 µM
selectivity ratio [5]: 4

CC(C)NC(=N)c1cc(OCCCCCOc2ccnc(C(=N)NC(C)C)c2)ccn1
selectivity ratio [1]: > 91
IC50 (L6): > 155 µM
IC50 (Plasmodium falciparum): 1.33 µM
IC50 [2]: 1.7 µM
selectivity ratio [3]: > 117
IC50 (Leishmania donovani [4]): > 100 µM
selectivity ratio [5]: 2

N=C(N)c1cc(OCCCCCOc2ccnc(C(=N)N)c2)ccn1
Survival [9]: 14 days
selectivity ratio [1]: 1160
IC50 (L6): 59.3 µM
IC50 (Plasmodium falciparum): 0.016 µM
IC50 [2]: 0.051 µM
selectivity ratio [3]: 3710
IC50 (Leishmania donovani [4]): 38 µM
Activity [11]: inactive
selectivity ratio [5]: 2

N=C(N)c1ccc(OCCCCCOc2ccc(C(=N)N)cc2)cc1 [PENTAMIDINE]
Survival [9]: >45 days

N/C(=N/O)c1ccc(OCCCCCOc2ccc(/C(N)=N\O)nc2)cn1
Survival [12]: >60 days
selectivity ratio [1]: 2
IC50 (L6): 166 µM
Activity [13]: inactive
Activity [14]: Active
IC50 (Plasmodium falciparum): > 10.7 µM
IC50 [2]: 108 µM
selectivity ratio [3]: < 16
IC50 (Leishmania donovani [4]): > 100 µM
selectivity ratio [5]: < 2

N=C(N)c1ccc(OCCCCCOc2ccc(C(=N)N)cn2)nc1
Survival [9]: 17.75 days
selectivity ratio [1]: 1960
IC50 (L6): 137 µM
IC50 (Plasmodium falciparum): 0.329 µM
IC50 [2]: 0.07 µM
selectivity ratio [3]: 416
IC50 (Leishmania donovani [4]): 39 µM
Activity [11]: inactive
selectivity ratio [5]: 4

N/C(=N\O)c1ccc(OCCCCCOc2ccc(/C(N)=N\O)cn2)nc1
Survival [12]: 8.75 days
selectivity ratio [1]: < 1
IC50 (L6): 16.4 µM
Activity [14]: inactive
IC50 (Plasmodium falciparum): 6.5 µM
IC50 [2]: 27.4 µM
selectivity ratio [3]: 3
IC50 (Leishmania donovani [4]): > 100 µM
selectivity ratio [5]: < 1

CO/N=C(/N)c1ccc(OCCCCCOc2ccc(/C(N)=N\OC)nc2)cn1
Survival [12]: 19.5 days
selectivity ratio [1]: < 1
IC50 (L6): 39.4 µM
Activity [14]: inactive
IC50 (Plasmodium falciparum): 3.5 µM
IC50 [2]: 51.2 µM
selectivity ratio [3]: 11
IC50 (Leishmania donovani [4]): > 50 µM
selectivity ratio [5]: < 1

Nc1nc(N)nc(Nc2ccc([As]3SCC(CO)S3)cc2)n1 (centres undefined) [MELARSOPROL]
Activity [15]: Active
Survival [16]: >60 days
Survival [17]: >51.5 days

c1cc(C2=NCCN2)ncc1OCCCCCOc1ccc(C2=NCCN2)nc1
Survival [9]: 12.75 days
selectivity ratio [1]: 484
IC50 (L6): 82.3 µM
IC50 (Plasmodium falciparum): 0.036 µM
IC50 [2]: 0.17 µM
selectivity ratio [3]: 2290
IC50 (Leishmania donovani [4]): 36 µM
Activity [11]: inactive
selectivity ratio [5]: 2

N=C(N)c1cccc(OCCCCCOc2cccc(C(=N)N)n2)n1
Survival [9]: 22.5 days
selectivity ratio [1]: 6000
IC50 (L6): 114 µM
IC50 (Plasmodium falciparum): 0.027 µM
IC50 [2]: 0.019 µM
selectivity ratio [3]: 4220
IC50 (Leishmania donovani [4]): 4.1 µM
Activity [11]: inactive
selectivity ratio [5]: 28

N/C(=N\O)c1cccc(OCCCCCOc2cccc(/C(N)=N/O)n2)n1
selectivity ratio [1]: 3
IC50 (L6): 52.2 µM
IC50 (Plasmodium falciparum): 10.5 µM
IC50 [2]: 19 µM
selectivity ratio [3]: 5
IC50 (Leishmania donovani [4]): > 50 µM
selectivity ratio [5]: 1

CC(C)NC(=N)c1ccc(OCCCCCOc2ccc(C(=N)NC(C)C)nc2)cn1
Survival [9]: 18.5 days
selectivity ratio [1]: 4350
IC50 (L6): 148 µM
IC50 (Plasmodium falciparum): 0.006 µM
IC50 [2]: 0.034 µM
selectivity ratio [3]: 24700
IC50 (Leishmania donovani [4]): 6 µM
Activity [11]: inactive
selectivity ratio [5]: 25
